These results are taken from ChEMBL document CHEMBL1156462, “Seco-pregnane steroids target the subgenomic RNA of alphavirus-like RNA viruses” (Proc Natl Acad Sci U S A, 2007).

The test system of data set [1] is Tobacco mosaic virus. The experiment in a line: Inhibition of TMV U1 multiplication in tobacco BY2 protoplast at 10 nM assessed as local lesion size on Chenopodium quinoa leaves by local lesion assay. The class given is functional.
Data set [2] has as its system Tobacco mosaic virus. The experiment in a line: Inhibition of TMV U1 multiplication in tobacco BY2 protoplast at 40 nM assessed as inhibition of local lesions on Chenopodium quinoa leaves by local lesion assay after 3 days postinfection. It is filed as functional. The settings on record: U1, 72 h. A digest of the protocol:
(§1)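 TMV premixed with compound at a range of concentrations used to inoculate tobacco BY-2 protoplasts; virus multiplication then assayed by counting local lesions on the local lesion host Chenopodium quinoa.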

In data set [3] the test system is Tobacco mosaic virus. Description: Inhibition of TMV U1 multiplication in tobacco BY2 protoplast at 30 nM assessed as inhibition of local lesions on Chenopodium quinoa leaves by local lesion assay after 3 days postinfection. It is filed as functional. As to conditions: U1, 72 h. The method, boiled down: as §1
The test system of data set [4] is Tobacco mosaic virus. The experiment in a line: Inhibition of TMV U1 replication in tobacco BY2 protoplast at 50 nM by local lesion assay using Chenopodium quinoa leaves. The class given is functional, organism-based. The method, boiled down:
as §1

A short description of data set [5]: Growth inhibition of hamster BHK21 cells at 100 nM after 48 hrs. It is filed as cell-based, Mesocricetus auratus. The settings on record: bhk-21, 48 h, 0.1 µM. The method, boiled down:
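BHK-21 cells mock-infected and incubated with 100 nM compound for 48 h; cell morphology and growth examined by light microscopy.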

In data set [6] the test system is Tobacco mosaic virus. The experiment in a line: Inhibition of TMV U1 multiplication in tobacco BY2 protoplast at 30 nM assessed as local lesion size on Chenopodium quinoa leaves by local lesion assay. The class given is functional.
The test system of data set [7] is Tobacco mosaic virus. Description: Inhibition of TMV U1 multiplication in tobacco BY2 protoplast at 40 nM assessed as local lesion size on Chenopodium quinoa leaves by local lesion assay. It is filed as functional.
In data set [8] the test system is Tobacco mosaic virus. Description: Inhibition of TMV U1 replication in tobacco BY2 protoplast by local lesion assay using Chenopodium quinoa leaves. It is filed as functional, organism-based. The method, boiled down: as §1
Data set [9] relates to Tobacco mosaic virus. Description: Inhibition of TMV U1 multiplication in tobacco BY2 protoplast at 20 nM assessed as inhibition of local lesions on Chenopodium quinoa leaves by local lesion assay after 3 days postinfection. It is filed as functional. As to conditions: U1, 72 h. A digest of the protocol: as §1
The test system of data set [10] is Tobacco mosaic virus. Description: Inhibition of TMV U1 multiplication in tobacco BY2 protoplast at 50 nM assessed as local lesion size on Chenopodium quinoa leaves by local lesion assay. The class given is functional.
Data set [11] relates to Tobacco mosaic virus. The experiment in a line: Inhibition of TMV U1 multiplication in tobacco BY2 protoplast at 50 nM assessed as inhibition of local lesions on Chenopodium quinoa leaves by local lesion assay after 3 days postinfection. It is filed as functional. The settings on record: U1, 72 h. A digest of the protocol: as §1
Data set [12] has as its system Tobacco mosaic virus. Description: Inhibition of TMV U1 multiplication in tobacco BY2 protoplast at 10 nM assessed as inhibition of local lesions on Chenopodium quinoa leaves by local lesion assay after 3 days postinfection. The class given is functional. As to conditions: U1, 72 h. The method, boiled down:
as §1

In data set [13] the test system is Tobacco mosaic virus. Description: Decrease in TMV U1 coat protein level in TMV infected tobacco BY2 protoplast at 50 nM by Western blot analysis. The class given is functional, organism-based. The method, boiled down:
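BY-2 protoplasts (5 ml, 1.5 × 10⁶/ml) infected with TMV pretreated with compound; total protein extracted and coat protein detected by Western blot.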
(In general: A western blot detects proteins with antibodies after separation by electrophoresis.)

The test system of data set [14] is Sindbis virus. Description: Antiviral activity against Sindbis virus XJ160 in BHK21 cells assessed as reduction of virus-induced cytopathic effect after 24 hrs. The class given is functional, organism-based. As to conditions: BHK-21. The method, boiled down:
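SINV XJ-160 (2 × 10⁵ pfu/ml, thrice plaque-purified) treated with compound for 15 min, adsorbed 1 h to BHK-21 cells at MOI 0.01 in quadruplicate; washed, fresh DMEM with 5% FBS added, cells kept at 37°C, 5% CO₂. Cytopathic morphology scored by light microscopy at 24 hpi.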
In general terms: Cytopathic effects are the visible damage that an infection or toxin causes in cultured cells.

The test system of data set [15] is Tobacco mosaic virus. The experiment in a line: Inhibition of TMV U1 multiplication in tobacco BY2 protoplast at 20 nM assessed as local lesion size on Chenopodium quinoa leaves by local lesion assay. It is filed as functional.
The test system of data set [16] is Tobacco mosaic virus. The experiment in a line: Antiviral activity against GFP-fused TMV U1 infected Nicotiana tabacum cv K326 plant leaves assessed as inhibition of virus movement by GFP fluorescence assay. The class given is functional, organism-based.
For data set [17], the system named is Tobacco mosaic virus. The experiment in a line: Antiviral activity against TMV U1 infected Nicotiana tabacum cv K326 plant leaves assessed as inhibition of systemic virus infection. The class given is functional, organism-based.

Activity calls are given as the source filed them. No cut-off for these calls is given here.

Consider `CO[C@@H]1C[C@H](O[C@H]2CC[C@@]3(C)C(=CC[C@H]4C(=O)OC5CO[C@]6(C)OC=C(CC[C@@H]43)[C@H]56)C2)O[C@H](C)[C@H]1O` (stereo not given in full) [CYNATRATOSIDE A], for which the Activity was 2.3 mm in data set [1]; “Non-toxic” in [5]; 1.5 mm in data set [6]; 1.2 mm in data set [7]; 0 mm in [10]; “Dose-dependent effect” in data set [14]. Moreover, the Activity in [15] amounted to 1.8 mm. In data set [2], the inhibition (commonly the percentage by which the read-out fell short of the control) at 0.04 µM worked out at 93%. For the same molecule, in [3], the inhibition at 0.03 µM was 87%. Further, the outcome in data set [4] and in [13] was Active. Also, 25 nM corresponded to half-maximal inhibition in data set [8] (IC50). Moreover, in data set [9], the inhibition at 0.02 µM came out at 37%. For the same molecule, in data set [11], the inhibition at 0.05 µM stood at 100%. In data set [12], the inhibition at 0.01 µM was 20%.

Regarding `C[C@]12OC=C3CC[C@H]4[C@@H](CC=C5C[C@@H](O)CC[C@@]54C)C(=O)OC(CO1)[C@@H]32` (stereo not given in full) [GLAUCOGENIN C], the Activity is 2.1 mm in data set [1]; “Non-toxic” in data set [5]; 1.5 mm in data set [6]; 1.3 mm in data set [7]; 0 mm in [10]; “Dose-dependent effect” in data set [14]. The Activity in [15] was 1.9 mm. Besides, in [2], the inhibition at 0.04 µM amounted to 85%. For the same molecule, the inhibition at 0.03 µM in data set [3] stood at 79%. In addition, the result in data set [4], in [16] and in [13] was Active. Also, half-maximal inhibition in data set [8] (IC50) was put at 17 nM. For the same molecule, in [9], the inhibition at 0.02 µM was 60%. Besides, the inhibition at 0.05 µM in data set [11] amounted to 100%. Also, in data set [12], the inhibition at 0.01 µM came out at 17%.

As to `CO[C@H]1C[C@H](O[C@H]2[C@@H](OC)C[C@H](O[C@@H]3[C@@H](C)O[C@H](O[C@H]4CC[C@@]5(C)C(=CC[C@H]6C(=O)OC7CO[C@]8(C)OC=C(CC[C@@H]65)[C@H]78)C4)C[C@H]3OC)O[C@@H]2C)O[C@@H](C)[C@@H]1O[C@@H]1O[C@H](CO)[C@@H](O[C@@H]2O[C@H](CO)[C@@H](O)[C@H](O)[C@H]2O)[C@H](O)[C@H]1O` (stereo not given in full) [PANICULATUMOSIDE D], the Activity is 1.7 mm in data set [1]; “Non-toxic” in data set [5]; 1.4 mm in [6]; 1.2 mm in [7]; 0 mm in data set [10]; “Dose-dependent effect” in data set [14]. Moreover, the Activity in data set [15] is listed as 1.6 mm. For the same molecule, the inhibition at 0.04 µM in data set [2] is 88%. The inhibition at 0.03 µM in [3] is 79%. For the same molecule, the outcome in [4], in data set [16], in data set [13] and in [17] was Active. Further, in data set [8], the IC50 – broadly, the point on the concentration scale where inhibition reaches its midpoint – turned out to be 25 nM. Moreover, the inhibition at 0.02 µM in [9] stood at 31%. Further, the inhibition at 0.05 µM in [11] was determined as 100%. Moreover, the inhibition at 0.01 µM in data set [12] turned out to be 6%.

In the case of `CO[C@@H]1C[C@@H](O[C@H]2CC[C@@]3(C)C(=CC[C@H]4C(=O)OC5CO[C@]6(C)OC=C(CC[C@@H]43)[C@H]56)C2)O[C@H](C)[C@H]1O[C@H]1C[C@H](O)[C@H](O[C@H]2C[C@@H](OC)[C@@H](O[C@@H]3O[C@H](CO)[C@@H](O[C@@H]4O[C@H](CO)[C@@H](O)[C@H](O)[C@H]4O)[C@H](O)[C@H]3O)[C@H](C)O2)[C@@H](C)O1` (stereo not given in full) [PANICULATUMOSIDE E], the Activity in data set [1] is 1.6 mm; in data set [5], “Non-toxic”; in [6], 1.2 mm; in data set [7], 1.1 mm; in data set [10], 0 mm; in data set [14] it was “Dose-dependent effect”. Moreover, in data set [15], the Activity is recorded as 1.3 mm. For the same molecule, the inhibition at 0.04 µM in data set [2] came out at 87%. In data set [3], the inhibition at 0.03 µM amounted to 73%. The outcome in [4], in data set [16], in data set [13] and in data set [17] was Active. In data set [8], this molecule gave an IC50 of 25 nM. Also, the inhibition at 0.02 µM in data set [9] turned out to be 38%. Moreover, the inhibition at 0.05 µM in data set [11] stood at 100%. In addition, in data set [12], the inhibition at 0.01 µM was determined as 16%.
